# Assay results from ChEMBL document CHEMBL5335771, “Thioxanthenone-based derivatives as multitarget therapeutic leads for Alzheimer's disease” (Eur J Med Chem, 2023).
# What was measured:
# [1] = Cytotoxicity against rat Primary cerebellar granule neuron assessed as cell viability at 10 uM relative to control; assay type: toxicity, cell-based, Cerebellar granule neurone; conditions: primary cerebellar granule neurons, read-out: Activity
# [2] = molecular target: T1, Microtubule-associated protein tau (Homo sapiens, UniProt P10636); test: Inhibition of PHF6 peptide (unknown origin) aggregation at 10 uM measured after 3 hrs by thioflavin T fluorescence based fluorimetric analysis relative to control
# Target sequence in this assay (P10636 whole entry, looked up): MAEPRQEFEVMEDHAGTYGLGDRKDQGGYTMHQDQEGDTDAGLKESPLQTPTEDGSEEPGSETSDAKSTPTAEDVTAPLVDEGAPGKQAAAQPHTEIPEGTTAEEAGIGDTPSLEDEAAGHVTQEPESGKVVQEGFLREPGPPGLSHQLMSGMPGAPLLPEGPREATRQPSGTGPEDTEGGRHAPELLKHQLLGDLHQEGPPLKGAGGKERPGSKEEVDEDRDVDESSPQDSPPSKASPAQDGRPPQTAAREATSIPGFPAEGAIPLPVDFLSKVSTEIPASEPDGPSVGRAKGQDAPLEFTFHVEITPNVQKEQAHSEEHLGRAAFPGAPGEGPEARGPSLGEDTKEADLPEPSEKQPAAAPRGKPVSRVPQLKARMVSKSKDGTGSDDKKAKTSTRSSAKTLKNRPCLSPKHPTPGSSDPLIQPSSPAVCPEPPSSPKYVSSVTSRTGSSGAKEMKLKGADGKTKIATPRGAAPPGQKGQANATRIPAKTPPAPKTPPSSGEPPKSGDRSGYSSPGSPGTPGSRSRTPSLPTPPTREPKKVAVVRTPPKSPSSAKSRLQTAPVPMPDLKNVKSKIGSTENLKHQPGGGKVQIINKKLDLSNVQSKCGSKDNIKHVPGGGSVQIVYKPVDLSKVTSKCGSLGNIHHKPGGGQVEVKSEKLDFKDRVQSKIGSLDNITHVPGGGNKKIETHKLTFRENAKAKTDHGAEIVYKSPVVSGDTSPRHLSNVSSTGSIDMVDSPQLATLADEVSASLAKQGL
# [3] = Cytotoxicity against human SH-SY5Y cells incubated for 24 hrs by MTT assay; assay type: toxicity, cell-based
# [4] = molecular target: T1, Microtubule-associated protein tau; test: Inhibition of tau (unknown origin) aggregation expressed in Escherichia coli BL21 (DE3)
# Outline: (§1)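 E. coli BL21(DE3) carrying pTARA (T7 RNA polymerase under PBAD) and pRKT42 (four-repeat tau) grown at 37 °C in M9 with 0.5% glucose, antibiotics and 250 μM ThS to OD600 0.6. […] ThS fluorescence ex 430/em 485 nm, normalized to tau-expressing cells (100%) and non-expressing cells (0%); OD600 checked for growth.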
# Target sequence in this assay (P10636 whole entry): as the sequence (P10636 whole entry, looked up) above
# [5] = Cytotoxicity against green monkey Vero 76 cells incubated for 48 to 96 hrs by crystal violet staining assay; assay type: toxicity, cell-based; conditions: green monkey (Chlorocebus sabaeus)
# [6] = molecular target: T2, Amyloid-beta precursor protein (Homo sapiens, UniProt P05067); test: Inhibition of amyloid beta 40 peptide (unknown origin) aggregation at 100 uM incubated for 2 hr by ThT fluorescence based spectrofluorimetric analysis relative to control
# T2 sequence (P05067 whole entry): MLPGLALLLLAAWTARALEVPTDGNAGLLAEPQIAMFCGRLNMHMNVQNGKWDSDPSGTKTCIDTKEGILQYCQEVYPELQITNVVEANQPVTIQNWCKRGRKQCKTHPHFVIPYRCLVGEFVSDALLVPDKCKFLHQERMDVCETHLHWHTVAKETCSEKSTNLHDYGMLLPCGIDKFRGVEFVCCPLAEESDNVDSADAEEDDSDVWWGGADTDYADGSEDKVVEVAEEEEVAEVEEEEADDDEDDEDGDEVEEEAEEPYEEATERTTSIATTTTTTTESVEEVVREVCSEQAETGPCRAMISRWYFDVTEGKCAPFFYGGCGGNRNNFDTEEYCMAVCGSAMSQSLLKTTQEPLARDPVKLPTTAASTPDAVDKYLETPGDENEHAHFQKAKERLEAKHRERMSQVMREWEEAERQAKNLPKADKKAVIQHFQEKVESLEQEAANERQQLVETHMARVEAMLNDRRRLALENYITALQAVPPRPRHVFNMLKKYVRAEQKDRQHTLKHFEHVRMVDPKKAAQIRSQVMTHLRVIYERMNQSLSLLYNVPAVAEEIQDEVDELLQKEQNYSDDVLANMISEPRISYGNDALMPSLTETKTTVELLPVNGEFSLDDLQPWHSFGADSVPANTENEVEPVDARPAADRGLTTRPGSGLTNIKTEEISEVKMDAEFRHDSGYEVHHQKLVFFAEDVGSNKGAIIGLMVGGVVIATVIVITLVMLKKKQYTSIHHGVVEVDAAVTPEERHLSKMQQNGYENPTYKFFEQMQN
# Outline: (§2)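 Aβ40 peptide aggregation enhanced with 2% HFIP; thioflavin T fluorescence read-out; run in triplicate.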
# [7] = molecular target: T2, Amyloid-beta precursor protein; test: Inhibition of amyloid beta 40 peptide (unknown origin) aggregation incubated for 2 hr by ThT fluorescence based spectrofluorimetric analysis; outline: as §2
# [8] = molecular target: T1, Microtubule-associated protein tau; test: Inhibition of tau (unknown origin) aggregation expressed in Escherichia coli BL21 (DE3) at 10 uM relative to control; outline: as §1
# Target sequence in this assay (P10636 whole entry): as the sequence (P10636 whole entry, looked up) above
# [9] = Cytotoxicity against mouse brain Primary embryonic cortical cell assessed as cell death at 2.5 uM incubated for 5 hrs by propidium iodide dye based spectrofluorometric analysis relative to control; assay type: toxicity
# Outline: (§3)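 Primary cortical cultures from E16.5 mouse embryo brains, trypsinized, plated on poly-D-lysine, grown in Neurobasal with glutamine, glucose, 5% horse serum and B27; compounds added at 4 DIV. Propidium iodide 30 μM; baseline F1 read 1 h after PI; ex 530/em 645 nm. Fmax after digitonin permeabilization. % death = 100×(Fn−F1)/(Fmax−F1); mean of three independent experiments.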
# [10] = Cytotoxicity against mouse brain Primary embryonic cortical cell assessed as cell death at 30 uM incubated for 48 hrs by propidium iodide dye based spectrofluorometric analysis relative to control; assay type: toxicity; outline: as §3
# [11] = Cytotoxicity against mouse brain Primary embryonic cortical cell assessed as cell death at 30 uM incubated for 4 hrs by propidium iodide dye based spectrofluorometric analysis relative to control; assay type: toxicity; outline: as §3
# [12] = Cytotoxicity against mouse brain Primary embryonic cortical cell assessed as cell death at 5 uM incubated for 5 hrs by propidium iodide dye based spectrofluorometric analysis relative to control; assay type: toxicity; outline: as §3
# [13] = Cytotoxicity against mouse brain Primary embryonic cortical cell assessed as cell death at 10 uM incubated for 1 hr by propidium iodide dye based spectrofluorometric analysis relative to control; assay type: toxicity; outline: as §3
# [14] = Cytotoxicity against mouse brain Primary embryonic cortical cell assessed as cell death at 2.5 uM incubated for 3 hrs by propidium iodide dye based spectrofluorometric analysis relative to control; assay type: toxicity; outline: as §3
# [15] = Cytotoxicity against mouse brain Primary embryonic cortical cell assessed as cell death at 10 uM incubated for 48 hrs by propidium iodide dye based spectrofluorometric analysis relative to control; assay type: toxicity; outline: as §3
# [16] = Cytotoxicity against mouse brain Primary embryonic cortical cell assessed as cell death at 30 uM incubated for 3 hrs by propidium iodide dye based spectrofluorometric analysis relative to control; assay type: toxicity; outline: as §3
# [17] = Cytotoxicity against mouse brain Primary embryonic cortical cell assessed as cell death at 2.5 uM incubated for 4 hrs by propidium iodide dye based spectrofluorometric analysis relative to control; assay type: toxicity; outline: as §3
# [18] = Cytotoxicity against mouse brain Primary embryonic cortical cell assessed as cell death at 5 uM incubated for 4 hrs by propidium iodide dye based spectrofluorometric analysis relative to control; assay type: toxicity; outline: as §3
# [19] = Cytotoxicity against mouse brain Primary embryonic cortical cell assessed as cell death at 5 uM incubated for 6 hrs by propidium iodide dye based spectrofluorometric analysis relative to control; assay type: toxicity; outline: as §3
# [20] = Cytotoxicity against mouse brain Primary embryonic cortical cell assessed as cell death at 10 uM incubated for 72 hrs by propidium iodide dye based spectrofluorometric analysis relative to control; assay type: toxicity; outline: as §3
# [21] = Cytotoxicity against mouse brain Primary embryonic cortical cell assessed as cell death at 30 uM incubated for 24 hrs by propidium iodide dye based spectrofluorometric analysis relative to control; assay type: toxicity; outline: as §3
# [22] = Cytotoxicity against mouse brain Primary embryonic cortical cell assessed as cell death at 10 uM incubated for 3 hrs by propidium iodide dye based spectrofluorometric analysis relative to control; assay type: toxicity; outline: as §3
# [23] = Cytotoxicity against mouse brain Primary embryonic cortical cell assessed as cell death at 30 uM incubated for 2 hrs by propidium iodide dye based spectrofluorometric analysis relative to control; assay type: toxicity; outline: as §3
# [24] = Cytotoxicity against mouse brain Primary embryonic cortical cell assessed as cell death at 2.5 uM incubated for 2 hrs by propidium iodide dye based spectrofluorometric analysis relative to control; assay type: toxicity; outline: as §3
# [25] = Cytotoxicity against mouse brain Primary embryonic cortical cell assessed as cell death at 30 uM incubated for 1 hr by propidium iodide dye based spectrofluorometric analysis relative to control; assay type: toxicity; outline: as §3
# [26] = Cytotoxicity against mouse brain Primary embryonic cortical cell assessed as cell death at 5 uM incubated for 1 hr by propidium iodide dye based spectrofluorometric analysis relative to control; assay type: toxicity; outline: as §3
# [27] = Cytotoxicity against mouse brain Primary embryonic cortical cell assessed as cell death at 5 uM incubated for 2 hrs by propidium iodide dye based spectrofluorometric analysis relative to control; assay type: toxicity; outline: as §3
# [28] = Cytotoxicity against mouse brain Primary embryonic cortical cell assessed as cell death at 5 uM incubated for 3 hrs by propidium iodide dye based spectrofluorometric analysis relative to control; assay type: toxicity; outline: as §3
# [29] = Cytotoxicity against mouse brain Primary embryonic cortical cell assessed as cell death at 10 uM incubated for 6 hrs by propidium iodide dye based spectrofluorometric analysis relative to control; assay type: toxicity; outline: as §3
# [30] = Cytotoxicity against mouse brain Primary embryonic cortical cell assessed as cell death at 5 uM incubated for 72 hrs by propidium iodide dye based spectrofluorometric analysis relative to control; assay type: toxicity; outline: as §3
# [31] = Cytotoxicity against mouse brain Primary embryonic cortical cell assessed as cell death at 2.5 uM incubated for 24 hrs by propidium iodide dye based spectrofluorometric analysis relative to control; assay type: toxicity; outline: as §3
# [32] = Cytotoxicity against mouse brain Primary embryonic cortical cell assessed as cell death at 2.5 uM incubated for 48 hrs by propidium iodide dye based spectrofluorometric analysis relative to control; assay type: toxicity; outline: as §3
# [33] = Cytotoxicity against mouse brain Primary embryonic cortical cell assessed as cell death at 10 uM incubated for 5 hrs by propidium iodide dye based spectrofluorometric analysis relative to control; assay type: toxicity; outline: as §3
# [34] = Cytotoxicity against mouse brain Primary embryonic cortical cell assessed as cell death at 30 uM incubated for 6 hrs by propidium iodide dye based spectrofluorometric analysis relative to control; assay type: toxicity; outline: as §3
# [35] = Cytotoxicity against mouse brain Primary embryonic cortical cell assessed as cell death at 10 uM incubated for 24 hrs by propidium iodide dye based spectrofluorometric analysis relative to control; assay type: toxicity; outline: as §3
# [36] = Cytotoxicity against mouse brain Primary embryonic cortical cell assessed as cell death at 5 uM incubated for 24 hrs by propidium iodide dye based spectrofluorometric analysis relative to control; assay type: toxicity; outline: as §3
# [37] = Cytotoxicity against mouse brain Primary embryonic cortical cell assessed as cell death at 2.5 uM incubated for 1 hr by propidium iodide dye based spectrofluorometric analysis relative to control; assay type: toxicity; outline: as §3
# [38] = Cytotoxicity against mouse brain Primary embryonic cortical cell assessed as cell death at 10 uM incubated for 2 hrs by propidium iodide dye based spectrofluorometric analysis relative to control; assay type: toxicity; outline: as §3
# [39] = Cytotoxicity against mouse brain Primary embryonic cortical cell assessed as cell death at 2.5 uM incubated for 72 hrs by propidium iodide dye based spectrofluorometric analysis relative to control; assay type: toxicity; outline: as §3
# [40] = Cytotoxicity against mouse brain Primary embryonic cortical cell assessed as cell death at 30 uM incubated for 5 hrs by propidium iodide dye based spectrofluorometric analysis relative to control; assay type: toxicity; outline: as §3
# [41] = Cytotoxicity against mouse brain Primary embryonic cortical cell assessed as cell death at 30 uM incubated for 72 hrs by propidium iodide dye based spectrofluorometric analysis relative to control; assay type: toxicity; outline: as §3
# [42] = Cytotoxicity against mouse brain Primary embryonic cortical cell assessed as cell death at 2.5 uM incubated for 6 hrs by propidium iodide dye based spectrofluorometric analysis relative to control; assay type: toxicity; outline: as §3
# [43] = Cytotoxicity against mouse brain Primary embryonic cortical cell assessed as cell death at 5 uM incubated for 48 hrs by propidium iodide dye based spectrofluorometric analysis relative to control; assay type: toxicity; outline: as §3
# [44] = Cytotoxicity against mouse brain Primary embryonic cortical cell assessed as cell death at 10 uM incubated for 4 hrs by propidium iodide dye based spectrofluorometric analysis relative to control; assay type: toxicity; outline: as §3
structure (smiles),measurement,setting,value
Cc1ccc(NCC[C@@H]2CCCN3CCCC[C@H]23)c2c(=O)c3ccccc3sc12,viability at 10 µM,[1],78%
same,inhibition,[2],> 80%
same,IC50 at 24 h,[3],7.22 µM
same,IC50,[4],46 µM
same,IC50,[5],12.4 µM
CCN(CC)CCCNc1ccc(C)c2oc3ccccc3c(=O)c12,inhibition,[6],55%
same,IC50,[4],16 µM
CCN(CC)CCNc1ccc(C)c2sc3ccccc3c(=O)c12 [LUCANTHONE],IC50,[7],24 µM
same,IC50,[4],10.9 µM
same,IC50,[5],12.4 µM
Cc1ccc(NC[C@@H]2CCCN3CCCC[C@H]23)c2c(=O)c3ccccc3sc12,IC50,[7],28 µM
same,IC50,[5],12.4 µM
O=c1c2ccccc2sc2c([N+](=O)[O-])ccc(NCCC[C@@H]3CCCN4CCCC[C@H]34)c12,inhibition,[8],22%
same,Activity,[9],5.2%
same,IC50,[7],13 µM
same,Activity,[10],82.9%
same,Activity,[11],42%
same,Activity,[12],6.6%
same,Activity,[13],-3.1%
same,Activity,[14],3.7%
same,Activity,[15],79.1%
same,Activity,[16],29.7%
same,Activity,[17],4.7%
same,Activity,[18],4.3%
same,Activity,[19],5.7%
same,Activity,[20],74.8%
same,Activity,[21],82.1%
same,Activity,[22],6.4%
same,Activity,[23],19.1%
same,Activity,[24],3.1%
same,Activity,[25],11.6%
same,Activity,[26],1.6%
same,Activity,[27],2.9%
same,Activity,[28],5%
same,Activity,[29],35.9%
same,Activity,[30],79.4%
same,Activity,[31],85.5%
same,Activity,[32],83.3%
same,Activity,[33],31%
same,Activity,[34],54.3%
same,Activity,[35],86.1%
same,Activity,[36],77%
same,Activity,[37],0.3%
same,Activity,[38],1.7%
same,Activity,[39],79.6%
same,Activity,[40],51%
same,Activity,[41],80.8%
same,Activity,[42],5.2%
same,Activity,[43],72.4%
same,Activity,[44],16.2%
